Screens (PubChem BioAssay)
NOD2 RIPK2 PPI: NOD2-RIPK2 protein interaction inhibition | actives 0.38% (n = 360,000) | inhibition, % at 4.98 µM | CHO BLA complementation NOD2-RIPK2, CCF4 ratio | AID 624267 | O43353; in the data active = inhibition above about 21%;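 note: 0% = vehicle only and 100% = reference blocker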
Target sequence (O43353 whole entry, looked up): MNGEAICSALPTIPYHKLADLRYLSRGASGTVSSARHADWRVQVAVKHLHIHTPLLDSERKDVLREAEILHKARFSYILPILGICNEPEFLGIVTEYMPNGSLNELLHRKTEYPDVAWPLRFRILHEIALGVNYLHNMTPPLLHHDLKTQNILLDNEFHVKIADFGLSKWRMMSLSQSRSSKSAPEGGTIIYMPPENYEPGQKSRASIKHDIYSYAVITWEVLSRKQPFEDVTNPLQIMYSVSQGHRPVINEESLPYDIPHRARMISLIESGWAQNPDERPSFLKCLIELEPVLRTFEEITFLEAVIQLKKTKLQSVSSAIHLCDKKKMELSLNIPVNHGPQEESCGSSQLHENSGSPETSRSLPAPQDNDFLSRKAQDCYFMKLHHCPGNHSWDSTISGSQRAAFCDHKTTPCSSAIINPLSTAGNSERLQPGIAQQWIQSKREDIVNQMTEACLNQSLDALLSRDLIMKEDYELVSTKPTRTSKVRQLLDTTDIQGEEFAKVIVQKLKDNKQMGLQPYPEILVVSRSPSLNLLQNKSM
beta cell repl: MIN6 beta-cell proliferation induction; MIN6 cells proliferation, ATPlite luminescence, 48 h; cells starved in 0.2% serum; 100% = growth in 10% serum; proliferation, % at 10 µM; actives 0.29% (n = 330,000);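 active = compounds whose signal lies at least 3.5 SD above the mean of all wells on their plate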;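 note: 0% = DMSO-treated cells in low-serum medium and 100% = 10% serum control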
MC4R antagonist: blocks human MC4R cAMP signaling; P32245; MC4R-expressing cells, MTII-stimulated cAMP, LANCE TR-FRET; inhibition, % at 6.5 µM; actives 0.48% (n = 360,000); AID 540295;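 active = inhibition above its plate's cutoff, the mean of tested wells on that plate plus 3 SD, cut at about 29% in these data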;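 note: 0% = Melanotan II alone and 100% = Melanotan II plus saturating MCL0020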
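material = U2OS cells stably expressing human melanocortin 4 receptor (MC4R) | also added = Melanotan II challenge | dosing = single nominal compound dose of 6.5 µM | detection = TR-FRET with Eu-cAMP and labeled anti-cAMP, 671 nm | replication = singlicate | timing = compound 30 min, challenge 1 h, detection 1 h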
TLR4 MyD88 comp: blocks binding of human TLR4 to MyD88; actives 0.18% (n = 200,000); O00206+Q99836; HeLa CL3-4 TLR4/MyD88 BLA complementation, FRET ratio; inhibition, % at 8.4 µM; in the data active = inhibition above about 25%;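 note: 0% = vehicle and 100% = reference inhibitor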
MC4R barr agon: agonists of human melanocortin 4 receptor (MC4R) beta-arrestin. P32245. U2OS MC4R beta-arrestin complementation, luminescence; percent of melanotan II response, DMSO zero. actives 0.98% (n = 360,000). activation, % at 8.9 µM;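 active = activation above a per-plate cutoff, the mean activation of sample wells on that plate plus 3 SD, cut at about 8% in these data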
TLR9-MyD88 inh: TLR9-MyD88 interaction inhibition. actives 0.21% (n = 340,000). CHO BLA complementation TLR9-MyD88, CCF4 FRET ratio. inhibition, % at 4.98 µM. AID 504734;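 active = inhibition above the mean over all tested compounds plus 3 SD, cut at about 21% in these data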;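 note: 0% = DMSO only wells and 100% = clavulanate BLA inhibitor control wells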
NOD2-RIPK2 conf: NOD2-RIPK2 interaction inhibition confirmed | actives 70% (n = 1,200) | inhibition, % at 4.98 µM | shares compounds with NOD2 RIPK2 PPI | CHO cells, NOD2-RIPK2 BLA complementation, CCF4 FRET;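 active = mean inhibition across replicates above a set limit taken from the earlier primary screen, cut at about 21% in these data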;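 note: 0% = DMSO-only wells and the high end = clavulanate BLA-blocked wells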
BLA counter: hits BLA reporter in NOD2-RIPK2 inhibitor counterscreen; CHO BLA reporter, CCF4 FRET ratio; AID 624371; actives 57% (n = 1,200); shares compounds with NOD2 RIPK2 PPI; inhibition, % at 4.98 µM;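 active = mean inhibition above the low-control mean inhibition plus three low-control SD, cut at about 11% in these data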;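 note: 0% = DMSO only wells and 100% = clavulanate high control wells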
* marks the source's active call; other numbers are inactive results; . = not tested or not shown. Only some compounds are listed: those with a hit (about 2.1% of all), similar ones and a draw of the others.

SMILES	NOD2 RIPK2 PPI	beta cell repl	MC4R antagonist	TLR4 MyD88 comp	MC4R barr agon	TLR9-MyD88 inh	NOD2-RIPK2 conf	BLA counter
O=Nc1c(O)[nH]c2ccc(Cl)c(Cl)c12	28.4*	.	-6.2	.	-0.9	17.4	26.4*	15.2*
Cc1ccc(NN2C(=O)C=C(c3ccccc3)C2=O)cc1	84.0*	-5.4	-15.9	-2.7	1.6	.	85.8*	0.6
COc1ccc(NC(=O)c2ccc3[nH]c(C)c(C)c3c2)c(OC)c1	-0.7	1.1	17.1	.	1.6	-6.7	.	.
CCOc1ccc(OCC(=O)Nc2ccc(OC)cc2[N+](=O)[O-])cc1	-8.0	-1.4	-6.4	6.8	0.8	-4.9	.	.
O=C1OCCN1C(=O)[C@H]1[C@H](c2ccc(F)cc2)C(c2cccc(Cl)c2)=NN1c1ccccc1	28.1*	.	20.2	.	1.9	-5.1	16.9	44.2*
C[C@H](CO)N1C[C@H](C)[C@@H](CN(C)Cc2ccncc2)OCCCC[C@H](C)Oc2ccc(NC(=O)CCCN(C)C)cc2C1=O	-2.0	.	.	.	.	.	.	.
